Reference: ChEMBL document CHEMBL5329156, “Discovery and development of novel substituted monohydrazides as potent antifungal agents” (RSC Med Chem, 2023)
Values after ≈ are worked out from the molar mass of the structure shown. Active and inactive are the calls of the source. The rule behind the calls is not given here.

Tests used:
[1] = system: [Candida] auris; assay: Antifungal activity against Candida auris AR Bank # 0384 assessed as fungal growth inhibition by double dilution method; type: functional; conditions: Candidozyma auris
Summary of the method: (§1)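 Broth microdilution after CLSI M27-A3/M38-A2 with minor changes. Single colony grown overnight in YPD at 35 °C, 200 rpm. Compound final range 0.06-31.3 µg/mL; incubated 48 h at 35 °C.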

[2] = system: [Candida] auris; assay: Antifungal activity against Candida auris AR Bank # 387 assessed as fungal growth inhibition by double dilution method; type: functional; conditions: Candidozyma auris; summary of the method: as §1
[3] = system: [Candida] auris; assay: Antifungal activity against Candida auris AR Bank # 383 assessed as fungal growth inhibition by double dilution method; type: functional; conditions: Candidozyma auris; summary of the method: as §1
[4] = system: Candida albicans; assay: Antibiofilm activity against Candida albicans ATCC 10231 assessed as reduction in biofilm production at 1.96 to 3.9 microg/ml by biofilm formation assay; type: functional, organism-based; conditions: dose 1.96-3.9 µg/ml
[5] = system: [Candida] haemuloni; assay: Antifungal activity against Candida haemulonii AR Bank # 395 assessed as fungal growth inhibition by double dilution method; type: functional; conditions: Candidozyma haemuli; summary of the method: as §1
[6] = system: Candida albicans; assay: Antifungal activity against Candida albicans ATCC 64124 assessed as fungal growth inhibition by double dilution method; type: functional
Summary of the method: (§2)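 Broth microdilution after CLSI M27-A3/M38-A2 with minor modifications. A single colony was grown overnight in YPD at 35 °C with shaking at 200 rpm. Cells were mixed 1:1 with compound (final 0.06-31.3 µg/mL, from DMSO stocks) and incubated 48 h at 35 °C.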

[7] = system: Candida albicans; assay: Antifungal activity against itraconazole/fluconazole resistant Candida albicans ATCC MYA-1003 assessed as fungal growth inhibition by double dilution method; type: functional; summary of the method: as §2
[8] = system: Candida duobushaemulonii; assay: Antifungal activity against Candida duobushaemulonii AR Bank # 391 assessed as fungal growth inhibition by double dilution method; type: functional; conditions: Candidozyma duobushaemuli; summary of the method: as §1
[9] = system: [Candida] haemuloni; assay: Antifungal activity against Candida haemulonii AR Bank # 393 assessed as fungal growth inhibition by double dilution method; type: functional; conditions: Candidozyma haemuli; summary of the method: as §1
[10] = system: Nakaseomyces glabratus; assay: Antifungal activity against Candida glabrata ATCC 22019 assessed as fungal growth inhibition by double dilution method; type: functional; summary of the method: as §1
[11] = system: [Candida] auris; assay: Antifungal activity against Candida auris AR Bank # 390 assessed as fungal growth inhibition by double dilution method; type: functional; conditions: Candidozyma auris; summary of the method: as §1
[12] = system: Kodamaea ohmeri; assay: Antifungal activity against Kodamaea ohmeri AR Bank # 396 assessed as fungal growth inhibition by double dilution method; type: functional; summary of the method: as §1
[13] = system: [Candida] auris; assay: Antifungal activity against Candida auris AR Bank # 386 assessed as fungal growth inhibition by double dilution method; type: functional; conditions: Candidozyma auris; summary of the method: as §1
[14] = system: Aspergillus terreus; assay: Antifungal activity against Aspergillus terreus ATCC MYA-3633 assessed as fungal growth inhibition by double dilution method; type: functional
[15] = system: [Candida] auris; assay: Antifungal activity against Candida auris AR Bank # 0390 assessed as fungal growth inhibition by double dilution method; type: functional; conditions: Candidozyma auris; summary of the method: as §1
[16] = system: Cryptococcus neoformans; assay: Antifungal activity against Cryptococcus neoformans ATCC MYA-895 assessed as fungal growth inhibition by double dilution method; type: functional; summary of the method: as §1
[17] = system: [Candida] auris; assay: Antifungal activity against Candida auris AR Bank # 385 assessed as fungal growth inhibition by double dilution method; type: functional; conditions: Candidozyma auris; summary of the method: as §1
[18] = system: Clavispora lusitaniae; assay: Antifungal activity against Clavispora lusitaniae AR Bank # 398 assessed as fungal growth inhibition by double dilution method; type: functional; summary of the method: as §1
[19] = system: Candida albicans; assay: Antifungal activity against Candida albicans ATCC 10231 assessed as fungal growth inhibition by double dilution method; type: functional; summary of the method: as §1
[20] = system: Saccharomyces cerevisiae; assay: Antifungal activity against Saccharomyces cerevisiae AR Bank # 400 assessed as fungal growth inhibition by double dilution method; type: functional; summary of the method: as §1
[21] = system: Candida albicans; assay: Antifungal activity against itraconazole/fluconazole resistant Candida albicans ATCC MYA-1237 assessed as fungal growth inhibition by double dilution method; type: functional; summary of the method: as §2
[22] = system: Candida albicans; assay: Antifungal activity against itraconazole/fluconazole resistant Candida albicans ATCC 90819 assessed as fungal growth inhibition by double dilution method; type: functional; summary of the method: as §2
[23] = system: Candida albicans; assay: Antifungal activity against itraconazole/fluconazole susceptible Candida albicans ATCC MYA-2876 assessed as fungal growth inhibition by double dilution method; type: functional; summary of the method: as §2
[24] = system: Candida duobushaemulonii; assay: Antifungal activity against Candida duobushaemulonii AR Bank # 392 assessed as fungal growth inhibition by double dilution method; type: functional; conditions: Candidozyma duobushaemuli; summary of the method: as §1
[25] = system: [Candida] auris; assay: Antifungal activity against Candida auris AR Bank # 384 assessed as fungal growth inhibition by double dilution method; type: functional; conditions: Candidozyma auris; summary of the method: as §1
[26] = system: Nakaseomyces glabratus; assay: Antifungal activity against Candida glabrata ATCC 2001 assessed as fungal growth inhibition by double dilution method; type: functional; summary of the method: as §1
[27] = system: Aspergillus nidulans; assay: Antifungal activity against Aspergillus nidulans ATCC 38163 assessed as fungal growth inhibition by double dilution method; type: functional
[28] = system: [Candida] auris; assay: Antifungal activity against Candida auris AR Bank # 382 assessed as fungal growth inhibition by double dilution method; type: functional; conditions: Candidozyma auris; summary of the method: as §1
[29] = system: Pichia kudriavzevii; assay: Antifungal activity against Pichia kudriavzevii AR Bank # 397 assessed as fungal growth inhibition by double dilution method; type: functional; summary of the method: as §1
[30] = system: Aspergillus fumigatus; assay: Antifungal activity against Aspergillus fumigatus NRRL 5109 assessed as fungal growth inhibition by double dilution method; type: functional
[31] = system: [Candida] auris; assay: Antifungal activity against Candida auris AR Bank # 381 assessed as fungal growth inhibition by double dilution method; type: functional; conditions: Candidozyma auris; summary of the method: as §1
[32] = system: [Candida] auris; assay: Antifungal activity against Candida auris AR Bank # 388 assessed as fungal growth inhibition by double dilution method; type: functional; conditions: Candidozyma auris; summary of the method: as §1
[33] = system: Candida duobushaemulonii; assay: Antifungal activity against Candida duobushaemulonii AR Bank # 394 assessed as fungal growth inhibition by double dilution method; type: functional; conditions: Candidozyma duobushaemuli; summary of the method: as §1
[34] = system: Pichia kudriavzevii; assay: Antifungal activity against Pichia kudriavzevii ATCC 6258 assessed as fungal growth inhibition by double dilution method; type: functional; summary of the method: as §1
[35] = system: Aspergillus flavus; assay: Antifungal activity against Aspergillus flavus ATCC MYA-3631 assessed as fungal growth inhibition by double dilution method; type: functional
[36] = system: Aspergillus fumigatus; assay: Antifungal activity against Aspergillus fumigatus NRRL 6113 assessed as fungal growth inhibition by double dilution method; type: functional
[37] = system: Candida albicans; assay: Antifungal activity against itraconazole/fluconazole susceptible Candida albicans ATCC MYA-2310 assessed as fungal growth inhibition by double dilution method; type: functional; summary of the method: as §2
[38] = system: [Candida] auris; assay: Antifungal activity against Candida auris AR Bank # 389 assessed as fungal growth inhibition by double dilution method; type: functional; conditions: Candidozyma auris; summary of the method: as §1
[39] = system: Saccharomyces cerevisiae; assay: Antifungal activity against Saccharomyces cerevisiae AR Bank # 399 assessed as fungal growth inhibition by double dilution method; type: functional; summary of the method: as §1
[40] = system: Aspergillus fumigatus; assay: Antifungal activity against Aspergillus fumigatus NRRL 163 assessed as fungal growth inhibition by double dilution method; type: functional

| Structure (SMILES) | MIC [2] [µg/mL] | MIC [3] [µg/mL] | MIC [5] [µg/mL] | MIC [8] [µg/mL] | MIC [9] [µg/mL] | MIC [11] [µg/mL] | MIC [12] [µg/mL] | MIC [13] [µg/mL] | MIC [17] [µg/mL] | MIC [18] [µg/mL] | MIC [20] [µg/mL] | MIC [24] [µg/mL] | MIC [25] [µg/mL] | MIC [28] [µg/mL] | MIC [29] [µg/mL] | MIC [31] [µg/mL] | MIC [32] [µg/mL] | MIC [33] [µg/mL] | MIC [38] [µg/mL] | MIC [39] [µg/mL] | further results |
| --- | --- | --- | --- | --- | --- | --- | --- | --- | --- | --- | --- | --- | --- | --- | --- | --- | --- | --- | --- | --- | --- |
| O=C(NNc1cc(F)ccc1F)c1ccccn1 | 0.49 (≈ 1.97 µM) | 0.49 (≈ 1.97 µM) | 0.24 (≈ 0.963 µM) | 0.49 (≈ 1.97 µM) | 0.98 (≈ 3.93 µM) | 0.98 (≈ 3.93 µM) | 0.12 (≈ 0.482 µM) | 0.12 (≈ 0.482 µM) | 0.49 (≈ 1.97 µM) | 0.49 (≈ 1.97 µM) | 1.95 (≈ 7.82 µM) | 0.24 (≈ 0.963 µM) | 1.95 (≈ 7.82 µM) | 0.24 (≈ 0.963 µM) | 0.24 (≈ 0.963 µM) | 1.95 (≈ 7.82 µM) | 0.49 (≈ 1.97 µM) | 0.24 (≈ 0.963 µM) | 0.49 (≈ 1.97 µM) | 1.95 (≈ 7.82 µM) | MIC [1]: 0.24 µg/mL (≈ 0.963 µM); Activity [4]: inactive; MIC [6]: 1.95 µg/mL (≈ 7.82 µM); MIC [7]: 0.98 µg/mL (≈ 3.93 µM); MIC [10]: 3.9 µg/mL (≈ 15.6 µM); MIC [14]: 0.98 µg/mL (≈ 3.93 µM); MIC [15]: 0.98 µg/mL (≈ 3.93 µM); MIC [16]: 0.49 µg/mL (≈ 1.97 µM); MIC [19]: 0.12 µg/mL (≈ 0.482 µM); MIC [21]: 1.95 µg/mL (≈ 7.82 µM); MIC [22]: 0.98 µg/mL (≈ 3.93 µM); MIC [23]: 3.9 µg/mL (≈ 15.6 µM); MIC [26]: 3.9 µg/mL (≈ 15.6 µM); MIC [27]: 0.49 µg/mL (≈ 1.97 µM); MIC [30]: 15.6 µg/mL (≈ 62.6 µM); MIC [34]: 0.24 µg/mL (≈ 0.963 µM); MIC [35]: 3.9 µg/mL (≈ 15.6 µM); MIC [36]: > 31.3 µg/mL; MIC [37]: 1.95 µg/mL (≈ 7.82 µM); MIC [40]: > 31.3 µg/mL |
| O=C(NNc1ccc(Cl)cc1)c1cnccn1 | 15.6 (≈ 62.7 µM) | 3.9 (≈ 15.7 µM) | 3.9 (≈ 15.7 µM) | 1.95 (≈ 7.84 µM) | 1.95 (≈ 7.84 µM) | 3.9 (≈ 15.7 µM) | 1.95 (≈ 7.84 µM) | 7.8 (≈ 31.4 µM) | 31.3 (≈ 126 µM) | 3.9 (≈ 15.7 µM) | 3.9 (≈ 15.7 µM) | 1.95 (≈ 7.84 µM) | 1.95 (≈ 7.84 µM) | 15.6 (≈ 62.7 µM) | 3.9 (≈ 15.7 µM) | 7.8 (≈ 31.4 µM) | 7.8 (≈ 31.4 µM) | 1.95 (≈ 7.84 µM) | 7.8 (≈ 31.4 µM) | 3.9 (≈ 15.7 µM) |  |
